Assay outcomes from PubChem BioAssay.
ATG4B inh: ATG4B (human) cysteine protease inhibition; Q9Y4P1; ATG4B cleavage of LC3-PLA2, NBD-HPC fluorescence, 1 h; inhibition, % at 8.33 µM; 340,000 tested, 0.51% active; in the data active = inhibition above about 40%
Target sequence (Q9Y4P1 whole entry, looked up): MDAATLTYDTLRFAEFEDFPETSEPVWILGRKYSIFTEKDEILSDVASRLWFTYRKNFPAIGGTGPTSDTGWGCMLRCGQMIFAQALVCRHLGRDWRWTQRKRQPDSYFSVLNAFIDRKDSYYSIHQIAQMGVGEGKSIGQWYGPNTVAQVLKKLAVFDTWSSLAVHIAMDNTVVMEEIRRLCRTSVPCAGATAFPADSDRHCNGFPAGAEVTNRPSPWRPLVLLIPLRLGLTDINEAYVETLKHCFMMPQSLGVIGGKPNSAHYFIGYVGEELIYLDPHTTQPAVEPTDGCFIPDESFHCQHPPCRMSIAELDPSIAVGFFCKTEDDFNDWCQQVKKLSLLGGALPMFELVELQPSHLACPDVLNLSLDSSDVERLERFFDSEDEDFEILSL
SKN-1 inh: inhibitors of C. elegans SKN-1. C. elegans VP596 Pgst-4::GFP/RFP ratio, acrylamide-induced, 24 h. inhibition, % at 21.8 µM. 360,000 tested, 0.49% active;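 active = interference check ratio from 0.5 to 1.5 plus GFP to RFP signal ratio inhibition reaching or exceeding a fixed threshold, cut at about 30% in these data, passing the limit was not always enough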
MPTP block: inhibitors of mitochondrial permeability transition pore; isolated mouse mitochondria, Ca2+ swelling absorbance, 30 min; inhibition, % at 10 µM; 360,000 tested, 1.4% active; AID 602449;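 active = inhibition of 50% or more, scaled per plate between neutral and stimulator controls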;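 note: 0% = DMSO wells given calcium and 100% = 1 mM EGTA wells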
MT1-MMP act inh: inhibitors of human MT1-MMP activation; P50281; HT1080 RFP-PRO-GFP cells, GFP/RFP ratio fluorescence, overnight; percent of plate control window, DMSO zero; GFP/RFP ratio change, % at 20 µM; 360,000 tested, 0.061% active;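 active = GFP/RFP ratio change of at least 30% with cell ATP level not reduced by more than half and red fluorescence within 50% of control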
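Material: RFP-PRO-GFP reporter HT1080 cells. Dosing: single-point 20 µM compound, 1% DMSO. Controls: DMSO and RFP-L50D-GFP cell wells. Timing: cells overnight before dosing, compound overnight, 37 °C, 5% CO2. Measure: GFP/RFP fluorescence ratio.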
Rh123 counter: mitochondrial membrane potential, counter-screen | AID 624504 | 5,000 tested, 78% active | isolated mitochondria, Rhodamine 123 fluorescence | shares compounds with MPTP block | inhibition, % at 10 µM; in the data active = inhibition above about 22%;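 note: 0% = DMSO vehicle and 100% = positive control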
MPTP abs DR: MPTP inhibition, dose response swelling confirmation; shares compounds with MPTP block; isolated mitochondria swelling, absorbance; IC50, µM; 780 tested, 58% active; AID 651561; in the data active = IC50 below about 20 µM
MPTP cs DR: MPTP inhibitor counter-screen activity, dose response; shares compounds with MPTP block; isolated mitochondria counterscreen, fluorescence read-out; IC50, µM; 780 tested, 49% active; AID 651564; in the data active = IC50 below about 80 µM
* hit, by the source's call; i = inactive; nt = no result given. This is a sample that favours compounds with a hit; in the whole collection about 2.3% have one here.

SMILES	ATG4B inh	SKN-1 inh	MPTP block	MT1-MMP act inh	Rh123 counter	others
COC(=O)Cc1cc(=O)n2[nH]c(C)nc2n1	-1	0	-1	-3	nt
OC(COc1ccc(OCC(O)CN2CCCCC2)cc1)CN1CCCCC1 (stereo unspecified)	3	7	0	2	nt
N#CC1=C(SCC(=O)NC23CC4CC(CC(C4)C2)C3)NC(=O)C(C#N)C12CCCCC2 (stereo unspecified)	7	-3	80*	4	87*
COc1ccc(CSC(=N)N)cc1[N+](=O)[O-]	-9	-16	2	8	nt
COc1ccccc1C=NNC(=O)NN=Cc1ccccc1OC	-10	13	-2	0	nt
CC[n+]1c(/C=C/c2ccc(N(C)C)cc2)ccc2ccccc21	11	82	141*	74	55*
Cn1c(N)c(C(=O)CSc2nnc(C3CC3)n2-c2ccccc2)c(=O)n(C)c1=O	-2	-8	0	-3	nt
COC(=O)c1ccccc1NC(=S)NC(NC(=O)COc1ccccc1)C(Cl)(Cl)Cl (stereo unspecified)	8	-9	23	-1	nt
c1ccc2oc(NC3=NCN(C4CCCCC4)CN3)nc2c1	1	-10	-2	2	nt
Cc1cnc(CNC(=O)c2ccc3oc(Cc4ccc(Cl)cc4)nc3c2)cn1	-6	-18	1	1	nt
Cc1ccc(NC(=S)Nc2nc(CC(=O)Nc3ccccc3)cs2)cc1	13	19	78*	9	84*
c1ccc2c(CSc3ncnc4nc[nH]c34)cccc2c1	-19	13	56*	-7	41*
O=S(=O)(Nc1nc2ccccc2s1)c1cnc(Cl)c(Br)c1	3	15	90*	-9	85*
Cc1ccc(NC(=O)c2cc3c(s2)CCCC3)cc1S(=O)(=O)Nc1ccccc1Cl	22	4	41	-13	nt
Cc1ccc(-c2cc(C(=O)Nc3ccc4c(c3)OCCO4)c3ccccc3n2)cc1	-2	-1	1	-5	nt
Cc1ccccc1OCCCCc1c(C)n[nH]c1C	-4	-9	101*	-2	98*
Cc1cccc(C)c1OCC(O)CN1CCC(CN2C(=O)c3cccc4cccc(c34)C2=O)CC1 (stereo unspecified)	36	-8	62*	-3	11
CC(=O)c1cccc(NC(=O)c2csc3c2CCCCC3)c1	-6	2	6	1	nt
Cc1ccc(-n2ncc3c(N4CCCC(C)C4)ncnc32)c(C)c1 (stereo unspecified)	-7	8	59*	-4	43*
O=C(NCCCNc1ccc(C(F)(F)F)cc1[N+](=O)[O-])c1ccc(Cl)cc1	-6	8	58*	1	74*
CC(=O)NCCC(=O)Nc1cc(S(=O)(=O)N2CCOCC2)ccc1Oc1ccc(F)cc1	-2	-12	2	3	nt
COCCCN1C(=O)C(CC(=O)NCc2ccco2)CC(C(=O)N(C)C)=C1C (stereo unspecified)	nt	-2	0	2	nt
Cc1cccc(OCc2nnc(SCC(=O)Nc3ncc(C)s3)o2)c1	-7	-12	-2	1	nt
CCN(CC)S(=O)(=O)c1ccc(O)c(C(=O)OCC(=O)NC23CC4CC(CC(C4)C2)C3)c1	-12	4	83*	-1	81*
Cc1cc(C)n(-c2nnc(NC34CC5CC(CC(C5)C3)C4)nn2)n1	15	6	0	9	nt
SMILES	ATG4B inh	SKN-1 inh	MPTP block	MT1-MMP act inh	Rh123 counter	others
COc1ccc(CNCC(O)COc2cccc3c2OC(C)(C)C3)cc1 (stereo unspecified)	-2	5	75*	-2	46*
O=C(NC(=S)Nc1ccc(Br)c(Cl)c1)C1CC1	12	13	1	0	nt
NS(=O)(=O)c1ccc(Sc2nc3ccccc3s2)c([N+](=O)[O-])c1	-4	-6	60*	13	43*
COc1ccc(-c2nc(-c3cccc(C)c3)nc(N3CCN(C)CC3)c2C#N)cc1	2	-12	91*	-15	1	MPTP abs DR=i;MPTP cs DR=>80
CN(C)c1ncnc2c1C(c1ccccc1)C(C)(C)O2 (stereo unspecified)	-9	3	-2	1	nt
CC1Cc2ccccc2N1C(=O)COC(=O)c1ccc(N(C)C)cc1 (stereo unspecified)	2	3	-1	-1	nt
CC1CN(S(=O)(=O)c2ccc(C(=O)Nc3nc(-c4cc5ccccc5o4)cs3)cc2)CC(C)O1 (stereo unspecified)	4	-2	88*	-12	19	MPTP abs DR=i;MPTP cs DR=<2.5*
Cc1ccc2nc(SC(C(=O)Nc3ccc(F)cc3)c3ccccc3)[nH]c2c1 (stereo unspecified)	-8	27	77*	-4	86*
O=C(/C=C/Nc1ccc(F)cc1)c1cccs1	0	25	2	3	nt
